{"source": "ChEMBL document CHEMBL1143159", "about": "“Indole-2-amide based biochemical antagonist of Dishevelled PDZ domain interaction down-regulates Dishevelled-driven Tcf transcriptional activity” (Bioorg Med Chem Lett, 2008)", "key": {"[1]": {"molecular_target": "T1, Segment polarity protein dishevelled homolog DVL-1 (Homo sapiens, UniProt O14640)", "T1 sequence (O14640 whole entry)": "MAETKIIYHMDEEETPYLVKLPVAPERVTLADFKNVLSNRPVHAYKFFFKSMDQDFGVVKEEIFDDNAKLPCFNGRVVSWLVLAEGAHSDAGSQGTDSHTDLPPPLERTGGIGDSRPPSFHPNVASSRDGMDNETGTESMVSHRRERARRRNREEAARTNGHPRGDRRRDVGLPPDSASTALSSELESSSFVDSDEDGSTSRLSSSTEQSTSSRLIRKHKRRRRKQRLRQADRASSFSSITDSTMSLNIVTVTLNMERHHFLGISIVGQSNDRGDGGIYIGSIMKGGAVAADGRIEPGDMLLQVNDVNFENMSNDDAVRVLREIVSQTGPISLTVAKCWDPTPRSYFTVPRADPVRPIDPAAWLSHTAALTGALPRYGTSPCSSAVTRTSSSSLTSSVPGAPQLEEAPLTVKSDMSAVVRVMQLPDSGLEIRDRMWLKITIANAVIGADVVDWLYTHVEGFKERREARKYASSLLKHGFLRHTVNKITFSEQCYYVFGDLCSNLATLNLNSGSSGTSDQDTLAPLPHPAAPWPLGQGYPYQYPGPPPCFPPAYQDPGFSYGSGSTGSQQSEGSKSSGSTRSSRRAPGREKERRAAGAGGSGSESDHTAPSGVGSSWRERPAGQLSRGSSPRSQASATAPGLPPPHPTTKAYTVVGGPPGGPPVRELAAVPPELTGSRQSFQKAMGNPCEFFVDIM", "assay": "Antagonist activity at human Dvl1 assessed as inhibition of interaction between Dvl1 PDZ domain and […] by alphaScreen assay", "format": "functional"}, "[2]": {"molecular_target": "T2, Segment polarity protein dishevelled homolog DVL-3 (Homo sapiens, UniProt Q92997)", "T2 sequence (Q92997 whole entry)": "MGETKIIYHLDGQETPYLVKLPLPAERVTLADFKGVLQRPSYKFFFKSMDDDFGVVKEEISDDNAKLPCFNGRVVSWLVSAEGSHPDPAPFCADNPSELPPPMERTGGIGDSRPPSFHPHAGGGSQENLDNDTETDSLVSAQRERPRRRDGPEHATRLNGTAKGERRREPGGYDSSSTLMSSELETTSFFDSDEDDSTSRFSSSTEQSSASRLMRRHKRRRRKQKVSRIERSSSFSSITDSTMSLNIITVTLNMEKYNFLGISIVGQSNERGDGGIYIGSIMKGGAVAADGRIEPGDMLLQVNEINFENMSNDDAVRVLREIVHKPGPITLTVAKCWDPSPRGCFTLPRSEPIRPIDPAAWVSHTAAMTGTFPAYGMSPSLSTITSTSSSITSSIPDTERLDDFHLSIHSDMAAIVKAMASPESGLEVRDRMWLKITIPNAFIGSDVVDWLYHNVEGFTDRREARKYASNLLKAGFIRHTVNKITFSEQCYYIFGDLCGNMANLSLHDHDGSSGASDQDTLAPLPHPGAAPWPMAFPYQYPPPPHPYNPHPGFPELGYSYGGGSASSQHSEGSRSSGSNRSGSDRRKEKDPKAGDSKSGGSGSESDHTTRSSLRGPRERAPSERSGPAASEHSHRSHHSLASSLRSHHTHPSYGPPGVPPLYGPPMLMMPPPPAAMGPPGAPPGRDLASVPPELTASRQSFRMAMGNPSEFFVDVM", "assay": "Antagonist activity at human Dvl3 assessed as inhibition of interaction between Dvl3 PDZ domain and […] by alphaScreen assay", "format": "functional", "method_in_brief": "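Competitive AlphaScreen energy-transfer assay for binding of the Dvl PDZ domain to the Fz7 PDZ-binding region. IC50 fitted from binding curves, each the mean of three independent experiments.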"}, "HepG2 [3]": {"tested_on": "HepG2", "assay": "Induction of apoptosis in human HepG2 cells assessed as caspase 3 activation at 100 uM after 2 days", "format": "functional, cell-based", "method_in_brief": "(§1)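 HepG2 hepatocellular carcinoma, Rh30 rhabdomyosarcoma and hTERT-immortalized BJ foreskin fibroblast cells were exposed to compound at 100 μM for 2 days. Caspase-3/7 activity was then read with Caspase3/7-Glo reagent and expressed as a proportion of the DMSO control (set to 1), as the mean of three independent experiments.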"}, "HepG2 [4]": {"tested_on": "HepG2", "assay": "Induction of apoptosis in human HepG2 cells assessed as caspase 7 activation at 100 uM after 2 days", "format": "functional, cell-based", "method_in_brief": "as §1"}, "SJRH30 [5]": {"tested_on": "SJRH30", "assay": "Induction of apoptosis in human Rh30 cells assessed as caspase 3 activation at 100 uM after 2 days", "format": "functional, cell-based", "method_in_brief": "as §1"}, "SJRH30 [6]": {"tested_on": "SJRH30", "assay": "Induction of apoptosis in human Rh30 cells assessed as caspase 7 activation at 100 uM after 2 days", "format": "functional, cell-based", "method_in_brief": "as §1"}, "BJ [7]": {"tested_on": "BJ", "assay": "Induction of apoptosis in human BJ cells assessed as caspase 3 activation at 100 uM after 2 days", "format": "functional, cell-based", "method_in_brief": "as §1"}, "BJ [8]": {"tested_on": "BJ", "assay": "Induction of apoptosis in human BJ cells assessed as caspase 7 activation at 100 uM after 2 days", "format": "functional, cell-based", "method_in_brief": "as §1"}}, "note": "The source made the active and inactive calls. The calls are words filed in the database; no cut-off is given here."}
{"smiles": "CCCNC(=O)c1[nH]c2cc(C)c(C(=O)O)cc2c1CCc1ccccc1", "values": [{"measurement": "IC50", "setting": "[1]", "value": "> 500", "unit": "µM"}, {"measurement": "IC50", "setting": "[2]", "value": "> 500", "unit": "µM"}]}
{"smiles": "COC(=O)c1cc2c(CCc3ccccc3)c(C(=O)NC3CCCCC3)[nH]c2cc1C", "values": [{"measurement": "IC50", "setting": "[2]", "value": 57, "unit": "µM"}]}
{"smiles": "Cc1cc2c(cc1C(=O)O)c(CCc1ccccc1)c(C(=O)NC1CCCCC1)n2C", "values": [{"measurement": "IC50", "setting": "[2]", "value": 92, "unit": "µM"}, {"measurement": "Activity", "setting": "HepG2 [3]", "value": "Active"}, {"measurement": "Activity", "setting": "HepG2 [4]", "value": "Active"}, {"measurement": "Activity", "setting": "SJRH30 [5]", "value": "Active"}, {"measurement": "Activity", "setting": "SJRH30 [6]", "value": "Active"}, {"measurement": "Activity", "setting": "BJ [7]", "value": "inactive"}, {"measurement": "Activity", "setting": "BJ [8]", "value": "inactive"}]}
{"smiles": "Cc1cc2[nH]c(C(=O)NC(C)(C)C)c(CCc3ccccc3)c2cc1C(=O)O", "values": [{"measurement": "IC50", "setting": "[1]", "value": "> 500", "unit": "µM"}, {"measurement": "IC50", "setting": "[2]", "value": "> 500", "unit": "µM"}]}
{"smiles": "Cc1cc2[nH]c(C(=O)NCCC(=O)O)c(CCc3ccccc3)c2cc1C(=O)O", "values": [{"measurement": "IC50", "setting": "[1]", "value": "> 500", "unit": "µM"}, {"measurement": "IC50", "setting": "[2]", "value": "> 500", "unit": "µM"}]}
{"smiles": "Cc1cc2[nH]c(C(=O)NC3CCCCC3)c(CCc3ccccc3)c2cc1C(=O)O", "values": [{"measurement": "IC50", "setting": "[2]", "value": 23, "unit": "µM"}, {"measurement": "Activity", "setting": "HepG2 [3]", "value": "Active"}, {"measurement": "Activity", "setting": "HepG2 [4]", "value": "Active"}, {"measurement": "Activity", "setting": "SJRH30 [5]", "value": "Active"}, {"measurement": "Activity", "setting": "SJRH30 [6]", "value": "Active"}, {"measurement": "Activity", "setting": "BJ [7]", "value": "inactive"}, {"measurement": "Activity", "setting": "BJ [8]", "value": "inactive"}]}
{"smiles": "Cc1cc2[nH]c(C(=O)NCc3ccccc3)c(CCc3ccccc3)c2cc1C(=O)O", "values": [{"measurement": "IC50", "setting": "[2]", "value": 291, "unit": "µM"}, {"measurement": "Activity", "setting": "HepG2 [3]", "value": "Active"}, {"measurement": "Activity", "setting": "HepG2 [4]", "value": "Active"}, {"measurement": "Activity", "setting": "SJRH30 [5]", "value": "Active"}, {"measurement": "Activity", "setting": "SJRH30 [6]", "value": "Active"}, {"measurement": "Activity", "setting": "BJ [7]", "value": "inactive"}, {"measurement": "Activity", "setting": "BJ [8]", "value": "inactive"}]}
{"smiles": "CCC(C)CNC(=O)c1[nH]c2cc(C)c(C(=O)O)cc2c1CCc1ccccc1", "note": "(stereo not drawn)", "values": [{"measurement": "IC50", "setting": "[2]", "value": 160, "unit": "µM"}, {"measurement": "Activity", "setting": "HepG2 [3]", "value": "Active"}, {"measurement": "Activity", "setting": "HepG2 [4]", "value": "Active"}, {"measurement": "Activity", "setting": "SJRH30 [5]", "value": "Active"}, {"measurement": "Activity", "setting": "SJRH30 [6]", "value": "Active"}, {"measurement": "Activity", "setting": "BJ [7]", "value": "inactive"}, {"measurement": "Activity", "setting": "BJ [8]", "value": "inactive"}]}
{"smiles": "Cc1cc2[nH]c(C(=O)NCC3CC3)c(CCc3ccccc3)c2cc1C(=O)O", "values": [{"measurement": "IC50", "setting": "[1]", "value": "> 500", "unit": "µM"}, {"measurement": "IC50", "setting": "[2]", "value": "> 500", "unit": "µM"}]}
{"smiles": "Cc1cc2[nH]c(C(=O)NCC3CCCCC3)c(CCc3ccccc3)c2cc1C(=O)O", "values": [{"measurement": "IC50", "setting": "[2]", "value": 309, "unit": "µM"}]}
